Here are results for 18 compounds from ChEMBL document CHEMBL4602630, “Synthesis and cytotoxicity evaluation of glycosidic derivatives of lawsone against breast cancer cell lines” (Bioorg Med Chem Lett, 2020).

One data set deals with MCF7. Put plainly: Cytotoxicity against ER-positive human MCF7 cells assessed as redution in cell viability incubated for 72 hrs by SRB assay. The data set is classed as functional, cell-based. To be noted: MCF7, 72 h. The essentials: (§1)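 Breast tumour lines from ATCC, each in its own medium with 10% FBS: SKBR-3 (HER2+) in McCoy's 5A; MCF-7 (ER+) in MEM plus 0.01 mg/mL human recombinant insulin; MDA-MB-231 (triple-negative) in DMEM. Cells were kept at 37°C, 5% CO2, humidified. Compounds were tested on 1x10^4 cells/well by sulforhodamine B assay. IC50 came from a nonlinear fit of log concentration vs normalized response (variable slope).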
(In SRB staining, fixed cells bind dye roughly in proportion to their protein.)

A further data set concerns MDA-MB-231. The experiment in a line: Cytotoxicity against triple-negative human MDA-MB-231 cells assessed as redution in cell viability incubated for 72 hrs by SRB assay. The data set is classed as functional, cell-based. Conditions: MDA-MB-231, 72 h. The essentials: as §1
Data set [1] can be described thus: Cytotoxicity against human HGF cells assessed as redution in cell viability incubated for 72 hrs by SRB assay. The data set is classed as cell-based. The essentials: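 Non-tumour human HGF cells were obtained under UFSC ethics approval 021/2009 and kept at 37°C, 5% CO2, humidified, with 10% FBS. Compounds were tested on 1x10^4 cells/well by sulforhodamine B assay. IC50 came from a nonlinear variable-slope fit of log concentration vs normalized response.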

A further data set has as its system SK-BR-3. The experiment in a line: Cytotoxicity against HER2-positive human SKBR3 cells assessed as redution in cell viability incubated for 72 hrs by SRB assay. Format: functional, cell-based. Conditions: SK-BR-3, 72 h.
A short description of data set [2]: Selectivity index, ratio of IC50 for human HGF cells to IC50 for SKBR3 cells. Format: toxicity. To be noted: HGF cells versus SKBR3 cells, read-out: Ratio IC50.
Data set [3] is described as follows: Selectivity index, ratio of IC50 for human HGF cells to IC50 for MDA-MB-231 cells. Format: toxicity. To be noted: HGF cells versus MDA-MB-231 cells, read-out: Ratio IC50.
Data set [4] in a line: Selectivity index, ratio of IC50 for human HGF cells to IC50 for MCF7 cells. The data set is classed as toxicity. Conditions: HGF cells versus MCF7 cells, read-out: Ratio IC50.

Some results are limits rather than exact numbers.

The term IC50 denotes the concentration at which inhibition is half-maximal. Regarding `CC(=O)OC[C@H]1O[C@H](OC2=CC(=O)c3ccccc3C2=O)[C@H](OC(C)=O)[C@@H](OC(C)=O)[C@@H]1OC(C)=O`, the IC50 with MCF7 turned out to be 3.52 µM; with MDA-MB-231, 8.29 µM; in data set [1], 20.2 µM; with SK-BR-3, 2.11 µM.

As for `CC(=O)N[C@H]1[C@@H](OC2=CC(=O)c3ccccc3C2=O)O[C@H](COC(C)=O)[C@@H](OC(C)=O)[C@@H]1OC(C)=O`, the IC50 in the data set on MCF7 worked out at 6.59 µM; in the data set on MDA-MB-231, 19.8 µM; in data set [1], 40.2 µM; in the data set on SK-BR-3 it was 3.41 µM.

As for `CC(=O)O[C@@H]1[C@H](OC(C)=O)[C@H](C)O[C@H](n2cc(COC3=CC(=O)c4ccccc4C3=O)nn2)[C@H]1OC(C)=O`, the IC50 in the data set with MCF7 amounted to 9.74 µM; in the data set with MDA-MB-231 it was 23.4 µM; in data set [1], 38.1 µM; in the data set on SK-BR-3, 3.32 µM.

As for `CC(=O)N[C@@H]1[C@@H](O)[C@H](O)[C@@H](CO)O[C@H]1n1cc(COC2=CC(=O)c3ccccc3C2=O)nn1`, the concentration for half-maximal inhibition (IC50) (in the data set with MCF7; in the data set on MDA-MB-231; in data set [1]; with SK-BR-3) was above 50 µM throughout.

With `O=C1C=C(O)C(=O)c2ccccc21` [LAWSONE], the half-maximal inhibitory concentration (IC50) (with MCF7; in the data set on MDA-MB-231; in data set [1]; in the data set with SK-BR-3) was above 50 µM each time.

In the case of `COc1cccc2c1C(=O)c1c(O)c3c(c(O)c1C2=O)C[C@@](O)(C(=O)CO)C[C@@H]3O[C@H]1C[C@H](N)[C@H](O)[C@H](C)O1` [DOXORUBICIN], the half-maximal inhibitory concentration (IC50) in the data set with MCF7 was 0.38 µM; in data set [1] it was above 50 µM.

As for `C[C@@H]1O[C@H](n2cc(COC3=CC(=O)c4ccccc4C3=O)nn2)[C@@H](O)[C@H](O)[C@@H]1O`, the IC50 (with MCF7; with MDA-MB-231; in data set [1]; in the data set on SK-BR-3) was above 50 µM in each case.

Regarding `CC(=O)OC[C@H]1O[C@@H](n2cc(COC3=CC(=O)c4ccccc4C3=O)nn2)[C@H](OC(C)=O)[C@@H](OC(C)=O)[C@H]1OC(C)=O`, the IC50 in the data set with MCF7 was determined as 4.22 µM; in the data set on MDA-MB-231, 16.7 µM; in data set [1], 27.6 µM; in the data set with SK-BR-3, 1.27 µM. For the same compound, in data set [2], the selectivity ratio was found to be 22.

Take `CC(=O)N[C@@H]1[C@@H](OC(C)=O)[C@H](OC(C)=O)[C@@H](COC(C)=O)O[C@H]1n1cc(COC2=CC(=O)c3ccccc3C2=O)nn1`: the IC50 was 28.9 µM in the data set on MCF7, above 50 µM in the data set on MDA-MB-231, above 50 µM in data set [1] and 17 µM with SK-BR-3.

Regarding `CC(=O)N[C@H]1[C@H](OC2=CC(=O)c3ccccc3C2=O)O[C@H](COC(C)=O)[C@@H](OC(C)=O)[C@@H]1OC(C)=O`, the half-maximal inhibitory concentration (IC50) with MCF7 is 16.3 µM; in the data set on MDA-MB-231 it was 27.6 µM; in data set [1] it was above 50 µM; in the data set on SK-BR-3, 8.3 µM.

On to `CC(=O)OC[C@H]1O[C@@H](OC2=CC(=O)c3ccccc3C2=O)[C@H](OC(C)=O)[C@@H](OC(C)=O)[C@@H]1OC(C)=O`, for which the IC50 came out at 4.76 µM with MCF7, 12.6 µM in the data set with MDA-MB-231, 19.1 µM in data set [1] and 2.96 µM with SK-BR-3.

With `O=C1C=C(OCc2cn([C@@H]3O[C@H](CO)[C@@H](O)[C@H](O)[C@H]3O)nn2)C(=O)c2ccccc21`, the concentration for half-maximal inhibition (IC50) in the data set with MCF7 is 38.9 µM; with MDA-MB-231, above 50 µM; in data set [1], above 50 µM; with SK-BR-3, 34.7 µM.

For `CC(=O)O[C@H]1[C@H](OC(C)=O)[C@H](OC2=CC(=O)c3ccccc3C2=O)O[C@@H](C)[C@H]1OC(C)=O`, the IC50 in the data set on MCF7 is 11 µM; with MDA-MB-231, 18.2 µM; in data set [1], 19.8 µM; in the data set on SK-BR-3, 9.52 µM.

Take `CC(=O)OC[C@H]1O[C@@H](n2cc(COC3=CC(=O)c4ccccc4C3=O)nn2)[C@H](OC(C)=O)[C@@H](OC(C)=O)[C@@H]1OC(C)=O`: the IC50 is 3.33 µM in the data set with MCF7, 14 µM with MDA-MB-231, 17.7 µM in data set [1] and 0.78 µM in the data set on SK-BR-3. Moreover, in data set [2], the selectivity ratio was 22.

In the case of `CC(=O)OC[C@H]1O[C@H](OC2=CC(=O)c3ccccc3C2=O)[C@H](OC(C)=O)[C@@H](OC(C)=O)[C@H]1OC(C)=O`, the half-maximal inhibitory concentration (IC50) was 4.58 µM in the data set with MCF7, 9.18 µM in the data set on MDA-MB-231, 35.7 µM in data set [1] and 2.51 µM in the data set with SK-BR-3. Moreover, the figures for the selectivity ratio in data set [3] and in data set [4] were 4 and 8, respectively.

`CC(=O)O[C@H]1[C@H](OC(C)=O)[C@@H](OC2=CC(=O)c3ccccc3C2=O)O[C@@H](C)[C@H]1OC(C)=O`: the IC50 in the data set with MCF7 was 5.02 µM; in the data set on MDA-MB-231 it was 8.65 µM; in data set [1], above 50 µM; in the data set with SK-BR-3 it was 2.41 µM.

As for `O=C1C=C(OCc2cn([C@@H]3O[C@H](CO)[C@H](O)[C@H](O)[C@H]3O)nn2)C(=O)c2ccccc21`, the concentration for half-maximal inhibition (IC50) (in the data set on MCF7; in the data set with MDA-MB-231; in data set [1]; in the data set on SK-BR-3) was above 50 µM throughout.

For `CC(=O)OC[C@H]1O[C@@H](OC2=CC(=O)c3ccccc3C2=O)[C@H](OC(C)=O)[C@@H](OC(C)=O)[C@H]1OC(C)=O`, the 50% inhibitory concentration (IC50) in the data set with MCF7 was 13.6 µM; in the data set with MDA-MB-231, 13.3 µM; in data set [1] it was 34.6 µM; with SK-BR-3, 8.86 µM.
